Source: PubChem BioAssay (several laboratories)
Sampled rows, rich in hits. Any-hit rate of the full collection: about 12%.
CHOP inhibitor: blocks CHOP induction under ER stress | 220,000 tested, 3.8% active | inhibition, % at 10 µM | CHO-K1 CHOP-promoter luciferase, tunicamycin-induced, 15-18 h | AID 2732;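 active means compounds that reduced the stress-induced luciferase reporter signal by more than about 70% of percent inhibition, limit read from the data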;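 further: 0% = tunicamycin plus vehicle and 100% = wells without tunicamycin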
PKD1 kinase inh: blocks activity of human protein kinase D1; Q15139; inhibition, % (test concentration not listed); PKD1 kinase fluorescence polarization assay; 200,000 tested, 0.056% active
Rad51 HR inh: Rad51 (human) homologous recombination inhibition; Q06609; AID 1385; 200,000 tested, 0.085% active; hRad51 DNA strand exchange, fluorescence dequenching; inhibition, % at 10 µM;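 active means inhibition above 40% at the single screening dose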;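 further: 0% = DMSO control wells and 100% = blanks with heterologous ssDNA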
Target sequence (Q06609 whole entry, looked up): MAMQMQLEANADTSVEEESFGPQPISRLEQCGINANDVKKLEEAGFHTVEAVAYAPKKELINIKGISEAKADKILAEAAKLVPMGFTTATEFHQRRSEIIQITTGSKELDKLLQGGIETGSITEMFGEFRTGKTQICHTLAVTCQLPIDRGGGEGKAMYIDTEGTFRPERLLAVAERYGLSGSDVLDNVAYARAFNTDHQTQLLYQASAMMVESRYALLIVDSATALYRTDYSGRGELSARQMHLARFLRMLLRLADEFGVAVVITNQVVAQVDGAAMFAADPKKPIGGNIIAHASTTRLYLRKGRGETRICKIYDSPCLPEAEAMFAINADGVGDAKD
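Test system: preformed human Rad51 ssDNA filaments. Compound dosing: single dose, 10 µM final compound. Incubation: filaments 15 min 37 °C, then compound 30 min. Technique: FRET fluorescence dequenching, excitation 485 nm, emission 520 nm. Read-out basis: percent inhibition from fluorescence, normalised to plate control and blank means. Benchmarks: plate controls and plate blanks.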
Lmaj promast: Leishmania major promastigote growth inhibition. Leishmania major promastigotes, resazurin fluorescence viability. inhibition, % at 10 µM. 200,000 tested, 9% active;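 further: promastigotes grown with compound for 44 hours at 28 °C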
Wee1 degr inh: blocks degradation of human Wee1 kinase | P30291 | HeLa Luc-Wee1K328M stability, luciferase luminescence; 100% = proteasome inhibitor MG132 effect | reporter increase, % at 5 µM | 220,000 tested, 1.2% active | AID 1321;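 active means activation above the mean of all tested compounds plus 3 SD, set per screening run, cut at about 8.8% in these data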;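 further: cells exposed to compound for 20 h before luminescence read; 0% = DMSO alone and 100% = MG132 at 30 µM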
Arbovirus anti: blocks arbovirus infection; AID 1251; inhibition, % at 10 µM; 200,000 tested, 0.37% active; arbovirus infection cell-based antiviral screen; in the data active means inhibition above about 30%
* marks the source's active call; other numbers are inactive results. Unless noted, no stated cut-off is given here; in the data, active means inhibition above about 50%; inactive means the rest.

`CCCCN(C)C1CCN(C(=S)Nc2cccc(OC)c2)CC1` gave CHOP inhibitor 12.8, PKD1 kinase inh 1.1, Lmaj promast 79.9*, Wee1 degr inh 0.8 and Arbovirus anti -0.3.
`C/C(Cc1ccccc1)=N\NC(=O)CCCCCC(=O)N/N=C(\C)Cc1ccccc1` gave CHOP inhibitor -15.5, PKD1 kinase inh 8.7, Rad51 HR inh 3.0, Lmaj promast 0.9, Wee1 degr inh 0.0 and Arbovirus anti -4.5.
For CN(C)N1C(N)=C(C#N)C(c2cccc3ccccc23)C2=C1CC(c1ccccc1)CC2=O (stereo unspecified) the results were CHOP inhibitor 46.3, PKD1 kinase inh -11.7, Rad51 HR inh 7.2, Lmaj promast 95.5*, Wee1 degr inh -1.9 and Arbovirus anti -17.0.
For Cc1nn(-c2ccccc2)c(Cl)c1C(=O)N1CCN(c2ncnc3c2cnn3-c2ccccc2)CC1 the results were CHOP inhibitor 91.8*, PKD1 kinase inh 2.6, Rad51 HR inh -10.9, Lmaj promast 22.8, Wee1 degr inh 0.0 and Arbovirus anti -35.3.
O=C(CSc1nnc(-c2cccs2)n1-c1ccccc1)NCc1ccc2c(c1)OCO2 was read as CHOP inhibitor 34.1, PKD1 kinase inh -11.4, Rad51 HR inh -4.2, Lmaj promast 57.5*, Wee1 degr inh 3.4 and Arbovirus anti -3.8.
For O=C(O)c1cc(N/N=C/C=C/c2ccccc2[N+](=O)[O-])ccc1Cl the results were CHOP inhibitor -5.0, Rad51 HR inh 8.9 and Wee1 degr inh -1.2.
`CN(C)c1ccc2nc3ccc(=[N+](C)C)cc-3sc2c1` gave CHOP inhibitor 42.2, PKD1 kinase inh 0.3, Rad51 HR inh 22.5, Lmaj promast 100.3*, Wee1 degr inh -2.0 and Arbovirus anti -19.2.
Screening CCC1=Nc2cc(C(=O)NCCCOC)ccc2Sc2ccccc21 returned PKD1 kinase inh 0.0, Rad51 HR inh 1.2, Lmaj promast 19.5, Wee1 degr inh 3.9 and Arbovirus anti -12.7.
`CSC1=NC(C)(C)C=C(/C=C/c2c(Cl)cccc2Cl)N1` gave CHOP inhibitor -3.2, PKD1 kinase inh -4.6, Rad51 HR inh -9.5, Lmaj promast 58.3*, Wee1 degr inh 6.6 and Arbovirus anti -31.4.
For COc1cccc(NC(=O)C(Sc2nnc(-c3ccncc3)n2-c2ccc(Cl)cc2)c2ccccc2)c1 (stereo unspecified) the results were CHOP inhibitor 34.3, PKD1 kinase inh -12.6, Rad51 HR inh 21.7, Lmaj promast 52.8*, Wee1 degr inh -2.1 and Arbovirus anti -20.5.
`COc1ccc(/C=N/NC(=O)CNC(=O)c2cccs2)cc1` gave CHOP inhibitor 34.6, PKD1 kinase inh -1.7, Rad51 HR inh 3.8, Lmaj promast 9.2, Wee1 degr inh 3.3 and Arbovirus anti -10.9.
For COC(=O)c1ccc(C(=O)OC)c(NC(=S)N2CCCC(C)C2)c1 (stereo unspecified) the results were CHOP inhibitor 22.1, PKD1 kinase inh -13.0, Rad51 HR inh -34.2, Lmaj promast 4.6, Wee1 degr inh -0.6 and Arbovirus anti -5.9.
`N#C/C(=C/c1ccco1)C(N)=S` gave CHOP inhibitor 7.3, Rad51 HR inh 2.5 and Wee1 degr inh 0.7.
For CCC1=Nc2cc(C(=O)NCc3ccco3)ccc2Sc2ccc(C)cc21 the results were CHOP inhibitor -26.4, PKD1 kinase inh -2.8, Rad51 HR inh 5.3, Lmaj promast 66.7*, Wee1 degr inh 1.6 and Arbovirus anti -6.0.
O=C(/C=C/Sc1ccccc1)c1ccccc1 was read as CHOP inhibitor 49.5, PKD1 kinase inh 3.0, Rad51 HR inh 6.3, Lmaj promast 58.5*, Wee1 degr inh 1.5 and Arbovirus anti -42.5.
COc1ccc(C(=O)CSc2nnc(Cn3nnc4ccccc43)n2C)cc1 was read as CHOP inhibitor -2.0, PKD1 kinase inh -1.7, Rad51 HR inh -8.2, Lmaj promast -1.7, Wee1 degr inh 3.0 and Arbovirus anti -3.6.
Screening CCCCn1c(N)c(S(=O)(=O)c2ccc(C)cc2)c2nc3ccccc3nc21 returned CHOP inhibitor 53.9, PKD1 kinase inh 0.6, Lmaj promast 56.3*, Wee1 degr inh 3.2 and Arbovirus anti -24.9.
`CCCn1c(CCC(=O)O)nc2cc(S(=O)(=O)N3CCCC3)ccc21` gave CHOP inhibitor 12.5, Rad51 HR inh -4.0 and Wee1 degr inh 2.3.
CCCCn1c(N)c(N(CC(C)C)C(=O)CN(C)Cc2cccc(OC)c2)c(=O)[nH]c1=O was read as CHOP inhibitor 26.3, PKD1 kinase inh -6.8, Rad51 HR inh 2.6, Lmaj promast -2.4, Wee1 degr inh -1.4 and Arbovirus anti -4.2.
`COc1ccccc1-c1cc(N)n(S(=O)(=O)c2cccc3nsnc23)n1` gave CHOP inhibitor 9.3, Rad51 HR inh 7.0 and Wee1 degr inh -0.8.
CN(C)CC/C=C1/c2ccccc2COc2ccc(CC(=O)O)cc21 was read as Rad51 HR inh -2.4.
For CCCCCCc1cc2cc(S(=O)(=O)c3ccc(C)cc3)c(=O)oc2cc1O the results were CHOP inhibitor 86.0*, PKD1 kinase inh -0.7, Rad51 HR inh -1.0, Lmaj promast -6.9, Wee1 degr inh 1.7 and Arbovirus anti 9.9.
For CN1CCN(S(=O)(=O)c2ccc(Sc3nnnn3-c3ccccc3)c([N+](=O)[O-])c2)CC1 the results were CHOP inhibitor 106.9*, PKD1 kinase inh -5.6, Lmaj promast 100.0*, Wee1 degr inh 0.1 and Arbovirus anti -34.3.
`CCC(C)(C)NC(=O)C(c1ccc(OC)cc1)N(CC1CCCO1)C(=O)CCC(=O)Nc1cc(C)on1` (stereo unspecified) gave CHOP inhibitor -9.5, PKD1 kinase inh -7.7, Rad51 HR inh 6.7, Lmaj promast -3.3, Wee1 degr inh 0.4 and Arbovirus anti 2.0.
For CCNc1sc(C(=O)c2cccs2)c(N)c1C#N the results were CHOP inhibitor 35.1, PKD1 kinase inh 46.2, Rad51 HR inh 7.4, Lmaj promast -2.9, Wee1 degr inh 1.4 and Arbovirus anti 1.4.
Screening CC(C)c1ccc(-c2nc(N3CCCC3)nc3n[nH]c(N)c23)cc1 returned CHOP inhibitor 55.1, PKD1 kinase inh -1.9, Rad51 HR inh -5.3, Lmaj promast -1.8, Wee1 degr inh 2.9 and Arbovirus anti -1.5.
Screening COc1ccccc1NC(=O)CN1CCC(n2nnc3cc(F)ccc32)CC1 returned CHOP inhibitor 33.2, PKD1 kinase inh -8.7, Rad51 HR inh -2.7, Lmaj promast 31.1, Wee1 degr inh -0.4 and Arbovirus anti 3.6.
`CCCNC(=O)CN(C)CC(=O)Nc1ccccc1C#N` gave CHOP inhibitor -2.5, PKD1 kinase inh 1.3, Rad51 HR inh 4.8, Lmaj promast -5.3, Wee1 degr inh 6.1 and Arbovirus anti 2.1.
For Cc1ccc(Cl)cc1N1CCN(C(=O)Cc2csc(Nc3nc(=S)[nH]c4ccccc34)n2)CC1 the results were CHOP inhibitor 83.5*, PKD1 kinase inh 3.1, Rad51 HR inh -73.8, Lmaj promast 14.2, Wee1 degr inh 0.0 and Arbovirus anti -16.9.
